MrgX1 antagonist: human MrgX1 receptor antagonism, primary screen | Q96LB2 | MRGX1-HEK293 calcium flux, Fluo-4, BAM8-22 antagonism; stronger effect = lower value | B-score at 10 µM | hit rate 1.3% among 310,000 | AID 588676;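 active means calcium-response B-score plate-corrected more than 3 library SD below zero, starting fluorescence within 5 deviations, no agonist response on first addition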;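 further: peak minus trough fluorescence over baseline after final BAM8-22 challenge near maximal dose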
Target sequence (Q96LB2 whole entry, looked up): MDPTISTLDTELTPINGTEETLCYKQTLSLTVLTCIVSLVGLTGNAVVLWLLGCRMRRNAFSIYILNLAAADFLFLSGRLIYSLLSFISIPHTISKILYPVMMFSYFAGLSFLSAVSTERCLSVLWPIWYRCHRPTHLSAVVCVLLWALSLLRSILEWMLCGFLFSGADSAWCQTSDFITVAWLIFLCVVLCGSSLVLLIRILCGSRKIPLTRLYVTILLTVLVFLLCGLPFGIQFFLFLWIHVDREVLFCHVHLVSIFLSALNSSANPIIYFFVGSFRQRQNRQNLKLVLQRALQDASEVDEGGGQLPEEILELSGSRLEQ
RGS4 pot: RGS4 potentiation or activation | HEK293 M3R/inducible RGS4, carbachol calcium flux Fluo4; stronger effect = lower value | B-score at 10 µM | hit rate 0.92% among 310,000;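 active means B-score of the integrated calcium signal more than 4 SD below the library mean, with starting fluorescence not abnormally high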;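 further: negative B-score means reduced calcium response which marks RGS4 activation or potentiation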
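Assay system: Inducible-RGS4 HEK293 cells carrying M3 receptor | Schedule: Compound preincubation 20 min at room temperature before agonist | Signal: Kinetic calcium fluorescence imaging with Fluo4-AM dye, 2 µM | Read-out basis: B score from integrated fluorescence ratio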
RGS4 inh: inhibitors of human RGS4 | P49798 | HEK293 M3R/RGS4 inducible, Fluo-4 calcium flux; stronger effect = higher value; triggered by carbachol at its EC20 | B-score at 10 µM | hit rate 0.45% among 310,000 | AID 463165;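 active means B-score, a plate-corrected calcium signal, over three deviations above library mean, with baseline fluorescence within five deviations of library mean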;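 further: RGS4 expression induced by doxycycline in cells with stable M3 receptor; B-score is computed from the integrated fluorescence ratio over baseline after carbachol; higher B-score means a larger calcium signal and so more RGS4 inhibition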
Target sequence (P49798 whole entry, looked up): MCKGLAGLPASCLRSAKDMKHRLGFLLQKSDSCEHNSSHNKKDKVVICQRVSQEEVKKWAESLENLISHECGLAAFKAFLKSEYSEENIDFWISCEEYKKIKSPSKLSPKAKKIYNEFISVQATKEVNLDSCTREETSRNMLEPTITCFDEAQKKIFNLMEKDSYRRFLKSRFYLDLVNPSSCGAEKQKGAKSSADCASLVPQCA
MrgX1 agonist: agonists of human MrgX1 receptor; Q96LB2; MrgX1-HEK293 cells, Fluo-4 calcium fluorescence, agonist mode; stronger effect = higher value; B-score at 10 µM; hit rate 0.44% among 310,000; AID 588627;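 active means calcium response B-score plate-corrected fluorescence ratio at least 3 library SD, with starting fluorescence B-score inside 5 SD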
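Assay system: stable human MrgX1 HEK293 cell line. Quantity: 15,000 cells per well. Schedule: cells plated overnight, dye loaded 0.5 h 37 °C, 0.5 h room temperature. Detection: Fluo-4 NW calcium-flux fluorescence, kinetic read. Read-out basis: peak-minus-minimum fluorescence over baseline, converted to B scores. Control set: positive and negative control wells on each plate.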
MrgX1 PAM: allosterically activates human MrgX1 receptor signaling; Q96LB2; MrgX1-HEK293, Fluo-4 calcium flux, FDSS; stronger effect = higher value; B-score at 10 µM; hit rate 0.63% among 310,000;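 active means plate-corrected calcium response at least 3 library SD above typical, normal starting fluorescence, not activating the receptor alone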;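 further: compound read alongside a low EC10 to EC30 dose of BAM8-22 agonist; peak minus trough fluorescence over baseline measured at the second addition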
MrgX1 antag conf: human MrgX1 receptor antagonism, re-confirmation screen | shares compounds with MrgX1 antagonist | MrgX1-HEK293, BAM8-22 calcium flux, Fluo-4; stronger effect = lower value | remaining BAM8-22 calcium response % of control (stronger effect = lower value), % at 10 µM | hit rate 19% among 2,300 | AID 602420;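 active means remaining agonist calcium response no higher than 100% minus 3 SD of agonist-only control wells, with starting fluorescence near control levels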;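 further: agonist BAM8-22 given at a near maximal EC90 to ECmax level; peak minus minimum fluorescence divided by baseline after agonist addition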
HEK293 Ca flux: counter-screen for MrgX1 antagonists: effect in parental HEK293 cells | shares compounds with MrgX1 antagonist | fluorescence ratio F(max-min)/F0 at 10 µM | Fluo-4 calcium fluorescence, FDSS | hit rate 2% among 4,000;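 active means duplicate-averaged calcium fluorescence ratio at least three times the standard deviation of buffer wells, a nonspecific response in parental cells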
HEK293 Ca counter: MrgX1 allosteric activator counter-screen hit in parental HEK293 cells; shares compounds with MrgX1 antagonist; parental HEK293 calcium flux, Fluo-4 fluorescence ratio; stronger effect = higher value; fluorescence ratio F(max-min)/F0 at 10 µM; hit rate 0.4% among 4,000;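 active means calcium fluorescence ratio, averaged over duplicates, at least 3 SD of the buffer-well ratio, meaning a nonspecific response in receptor-free cells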;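 further: untransfected parental HEK293 lacking MrgX1 used as counterscreen for MrgX1 allosteric activators; fluorescence change taken during the second addition on a kinetic imager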
HEK293 Ca cntr2: counter-screen for MrgX1 activators: effect in parental HEK293 cells; hit rate 8.7% among 4,000; shares compounds with MrgX1 antagonist; fluorescence ratio F(max-min)/F0 at 10 µM; Fluo-4 calcium fluorescence (FDSS); stronger effect = higher value;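 active means calcium fluorescence ratio at least three times the spread of buffer wells, meaning a non-specific response in parental cells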
Starred values were filed as active, the others as inactive; i = inactive; . = no result given. A selection: hits, their analogues and other compounds. The true share with any hit is near 3.5%.

SMILES	MrgX1 antagonist	RGS4 pot	RGS4 inh	MrgX1 agonist	MrgX1 PAM	MrgX1 antag conf	HEK293 Ca flux	HEK293 Ca counter	HEK293 Ca cntr2
O=C(NCCO)c1ccc2[nH]c3c(c2c1)CCCC3	-6.5*	i	i	i	i	i	i	i	i
COCCNC(=S)N(CCN(C)C)Cc1cc2cc3c(cc2[nH]c1=O)OCO3	i	i	i	i	i	.	.	.	.
CCOC(=O)c1c(-c2ccc(C)cc2)csc1NC1=NS(=O)(=O)c2ccccc21	-6.8*	i	i	i	i	i	i	i	i
O=C(Nc1ccc(Cl)c(C(F)(F)F)c1)N1CCCC(O)C1 (stereo unspecified)	-6.2*	i	i	i	i	i	i	i	i
CC(C)(C)n1nnnc1C(c1cc2cc3c(cc2[nH]c1=O)OCO3)N1CCN(c2ccccc2)CC1 (stereo unspecified)	-7*	i	i	i	i	i	i	i	i
Cc1cnc(NC(=O)CSc2nc3ccccc3s2)s1	i	i	i	i	i	.	.	.	.
CC(=O)c1ccccc1C(=O)N(C)C1CCCN(Cc2ccccc2F)C1 (stereo unspecified)	-4.8*	i	i	i	i	i	i	i	45*
O=c1ccc(Cl)nn1-c1ccccc1	i	i	i	i	i	.	.	.	.
Cc1ccc(C(=O)NC2CCCCC2)cc1	i	i	i	i	i	.	.	.	.
CCOC(=O)C1CCCN(C(=O)Cc2ccc(OC)c(OC)c2)C1 (stereo unspecified)	-4.8*	i	i	i	i	i	i	i	i
Cc1cc(C(=O)CSc2nnc(Cc3ccccc3)o2)c(C)n1Cc1ccc2c(c1)OCO2	-7.5*	i	i	i	i	i	i	i	i
O=C(Nc1ccc(S(=O)(=O)N2CCc3ccccc32)cc1)c1ccco1	-4.8*	i	i	i	i	i	i	i	i
Cc1ccc(N2CN(Cc3ccco3)CNC2=S)c(C)c1	-6.3*	i	i	i	i	i	i	i	i
O=C1CC(N2CCN(Cc3ccccc3)CC2)C(=O)N1CCc1ccccc1 (stereo unspecified)	-5.4*	i	i	i	i	i	i	i	i
Cc1ccc(NC(=O)Cc2ccc(-c3ccccc3)cc2)nc1	-8.1*	i	i	i	i	i	i	i	i
CC(C)(C)NC(=S)Nc1cccc(C(F)(F)F)c1	-5.2*	i	i	i	i	i	i	i	i
O=C(Cc1ccccc1)Nc1cccc(-c2nnc(-c3ccco3)o2)c1	i	i	i	i	i	.	.	.	.
CC(C)CCNC(=O)CN1N=C(c2ccc(Cl)cc2)CCC1=O	i	i	i	i	i	.	.	.	.
Cc1cccc(N(C)c2cc(C)nc3ncnn23)c1	i	i	i	i	i	.	.	.	.
CCCCOc1ccc(CNC(=S)N/N=C/c2ccc(OC)c(OC)c2)cc1	i	i	i	i	i	.	.	.	.
O=C1c2cnccc2CN1Cc1ccccc1	-5.3*	i	i	i	i	i	i	i	i
O=c1c(C(c2ccc(F)cc2)c2c(O)nc3n(c2=O)CCS3)c(O)nc2n1CCS2	i	i	i	i	i	.	.	.	.
S=c1[nH]nc(COc2ccccc2)n1Cc1ccccc1	i	i	i	i	i	.	.	.	.
COc1ccc(C(=O)Nc2nc(-c3cccs3)cs2)cc1	-7.6*	i	i	i	i	i	i	i	i
CC(C)Sc1nc(C(F)(F)F)cc(=O)n1-c1ccccc1	-8.2*	i	i	i	i	i	i	i	i
SMILES	MrgX1 antagonist	RGS4 pot	RGS4 inh	MrgX1 agonist	MrgX1 PAM	MrgX1 antag conf	HEK293 Ca flux	HEK293 Ca counter	HEK293 Ca cntr2
COc1ccc(N2C(=O)CCC(C(=O)N3CCOCC3)C2c2ccc(F)cc2)cc1 (stereo unspecified)	-4.8*	i	i	i	i	i	i	i	i
COc1cccc(N/C(SCc2ccccc2C)=C(/C#N)C(=O)NCc2cccs2)c1	i	i	i	i	i	.	.	.	.
CCc1noc(C)c1C(=O)N1CC(C)OC(C)C1 (stereo unspecified)	i	i	i	i	i	.	.	.	.
Cc1nn(C)cc1CNC(=O)c1cnn2c(C(F)F)cc(C3CC3)nc12	-4.7*	i	i	i	i	i	i	i	i
CNCCCOc1cc(C)cc(C)c1C	i	i	i	i	i	.	.	.	.
OCCC1CN(Cc2nc3c(s2)CCCC3)CCN1Cc1ccccc1 (stereo unspecified)	i	i	i	i	i	.	.	.	.
Cc1cccc(-n2c(=S)[nH]c3c(oc4ccccc43)c2=O)c1	i	i	i	i	i	.	.	.	.
CSc1nc2ccc3nc(NC(=O)c4ccccc4)sc3c2s1	-7.4*	i	i	i	i	i	i	i	i
O=C(NCc1ccco1)c1cnn2cccnc12	i	i	i	i	i	.	.	.	.
CCS(=O)(=O)c1nc(S(=O)(=O)c2ccc(C)cc2)c(N2CC(C)CC(C)C2)s1 (stereo unspecified)	i	i	i	i	i	.	.	.	.
Cc1ccccc1-c1nnnn1C1CCS(=O)(=O)C1 (stereo unspecified)	-6.4*	i	i	i	i	i	i	i	i
CSc1nc2ccc(NC(=O)C3CCCO3)cc2s1 (stereo unspecified)	-6.8*	i	i	i	i	i	i	i	i
